We go through 33 compounds from ChEMBL document CHEMBL3792298, “Design, synthesis and in vitro evaluation studies of sulfonyl-amino-acetamides as small molecule BACE-1 inhibitors” (Bioorg Med Chem, 2016).

The target in experiment [1] is T1, Beta-secretase 1 (Homo sapiens, UniProt P56817). Nature of the experiment: Inhibition of human BACE1 expressed in recombinant baculovirus-infected insect cells using rhodamine conjugated APP-based EVNLDAEFK as substrate at 10 uM after 60 mins by FRET analysis. In short, it runs like this: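 Commercial BACE-1 FRET kit run per supplier protocol, with 3X BACE-1 enzyme (1U/ml) in 50mM sodium acetate buffer, pH 4.5. Compounds were made as 10mM DMSO stocks and diluted in buffer to a final 10µM. After 60 min incubation, fluorescence was read with excitation at 545 nm. Percent inhibition is given as mean ± S.D. of triplicate independent experiments.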

The target in experiment [2] is T1, Beta-secretase 1. The experiment is described as follows: Inhibition of human BACE1 expressed in recombinant baculovirus-infected insect cells using rhodamine conjugated APP-based EVNLDAEFK as substrate after 60 mins by FRET analysis. In short, it runs like this:
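FRET cleavage assay from a commercial BACE-1 kit, following supplier protocol. It used 3X BACE-1 enzyme (1U/ml) in 50mM sodium acetate buffer, pH 4.5. Test compounds were prepared as 10mM DMSO stocks and diluted with buffer. After 60 min incubation, fluorescence was read at 545 nm excitation.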

pIC50: −log10 of the molar value.

T1 sequence (P56817 whole entry): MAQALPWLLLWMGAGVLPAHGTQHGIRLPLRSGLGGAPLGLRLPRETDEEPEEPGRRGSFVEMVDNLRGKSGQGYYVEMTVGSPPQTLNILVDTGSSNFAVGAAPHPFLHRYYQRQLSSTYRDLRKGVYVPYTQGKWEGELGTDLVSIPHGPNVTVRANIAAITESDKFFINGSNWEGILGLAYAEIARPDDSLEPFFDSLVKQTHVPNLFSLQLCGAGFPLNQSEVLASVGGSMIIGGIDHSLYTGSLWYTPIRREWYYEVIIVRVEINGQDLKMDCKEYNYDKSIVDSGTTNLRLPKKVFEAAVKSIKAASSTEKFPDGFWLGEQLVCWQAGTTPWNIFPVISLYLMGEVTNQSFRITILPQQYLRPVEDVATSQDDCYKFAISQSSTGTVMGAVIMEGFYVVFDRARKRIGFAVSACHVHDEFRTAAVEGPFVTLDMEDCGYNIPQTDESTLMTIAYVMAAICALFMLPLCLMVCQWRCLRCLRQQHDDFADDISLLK

What is called inhibition is the percentage by which the read-out fell short of the control. In the case of `CC(=O)Nc1ccc(S(=O)(=O)NCC(=O)Nc2ccccc2)cc1`, the inhibition at Beta-secretase 1 [1] was determined as 28.9%. On the same count and under the same terms, in the case of `O=C(CNS(=O)(=O)c1ccccc1)Nc1ccc(Cl)cc1` it was 5.09%; in that of `Cc1ccc(S(=O)(=O)NCC(=O)Nc2ccc(C)cc2C)cc1`, 35%; in that of `O=C(CNS(=O)(=O)c1ccc(Cl)cc1)Nc1ccccc1`, 22.8%.

As to `O=C(CNS(=O)(=O)c1ccccc1[N+](=O)[O-])Nc1ccccc1`, the inhibition on Beta-secretase 1 [1] turned out to be 14.9%. The same measure, in the same setting: next, `O=C(CNS(=O)(=O)c1ccccc1[N+](=O)[O-])Nc1ccc(Cl)cc1`: 18.5%; `O=C(CNS(=O)(=O)c1ccccc1[N+](=O)[O-])Nc1cccc(Cl)c1`: 17.5%. The same measure, in the same setting: in the case of `COc1ccc(S(=O)(=O)NCC(=O)Nc2cccc(Cl)c2)cc1` it was 38.3%; in that of `O=C(CNS(=O)(=O)c1ccccc1)Nc1ccccc1`, 8.72%.

Turning to `O=C(CNS(=O)(=O)c1cccc([N+](=O)[O-])c1)Nc1cccc(Cl)c1`, the inhibition on Beta-secretase 1 [1] is 42.1%. Same read-out and setting: next, `Cc1ccc(S(=O)(=O)NCC(=O)Nc2ccccc2)cc1`: 21.9%.

By pIC50 is commonly meant the IC50 on a negative log10 scale, so that one unit is a factor of ten. Turning to `CC(=O)Nc1ccc(S(=O)(=O)NCC(=O)Nc2ccc(C)cc2C)cc1`, at Beta-secretase 1 [1], the inhibition was found to be 61.9%. Besides, on Beta-secretase 1 [2], the pIC50 was 5.10.

`Cc1ccc(NC(=O)CNS(=O)(=O)c2ccc([N+](=O)[O-])cc2)c(C)c1`: on Beta-secretase 1 [1], the inhibition is 9.49%. On the same count and under the same terms, next, `Cc1ccc(NC(=O)CNS(=O)(=O)c2cccc([N+](=O)[O-])c2)c(C)c1`: 41%. The same measure, in the same setting: in the case of `O=C(CNS(=O)(=O)c1ccc([N+](=O)[O-])cc1)Nc1ccc(Cl)cc1` it was 9.89%. On the same count and under the same terms, in the case of `Cc1ccc(NC(=O)CNS(=O)(=O)c2ccccc2)c(C)c1` it was 5.38%. Turning to `COc1ccc(S(=O)(=O)NCC(=O)Nc2ccccc2)cc1`, the inhibition on Beta-secretase 1 [1] turned out to be 28.6%.

In the case of `O=C(CNS(=O)(=O)c1ccc([N+](=O)[O-])cc1)Nc1cccc(Cl)c1`, on Beta-secretase 1 [1], the inhibition worked out at 17%.

In the case of `O=C(CNS(=O)(=O)c1cccc([N+](=O)[O-])c1)Nc1ccc(Cl)cc1`, at Beta-secretase 1 [1], the inhibition stood at 29.5%. Same read-out and setting: in the case of `COc1ccc(S(=O)(=O)NCC(=O)Nc2ccc(C)cc2C)cc1` it was 28.4%; in that of `O=C(CNS(=O)(=O)c1ccc(Cl)cc1)Nc1cccc(Cl)c1`, 48.6%.

Consider `O=C(CNS(=O)(=O)c1ccc([N+](=O)[O-])cc1)Nc1ccccc1`, for which the inhibition at Beta-secretase 1 [1] was 5.03%.

Consider `O=C(CNS(=O)(=O)c1ccccc1)Nc1cccc(Cl)c1`, for which, on Beta-secretase 1 [1], the inhibition came out at 4.83%. `CC(=O)Nc1ccc(S(=O)(=O)NCC(=O)Nc2ccc(Cl)cc2)cc1`: the inhibition on Beta-secretase 1 [1] came out at 37.1%. Same read-out and setting: in the case of `Cc1ccccc1S(=O)(=O)NCC(=O)Nc1ccccc1` it was 18.5%. Regarding `Cc1ccc(NC(=O)CNS(=O)(=O)c2ccccc2[N+](=O)[O-])c(C)c1`, on Beta-secretase 1 [1], the inhibition was 21.6%.

Turning to `O=C(CNS(=O)(=O)c1cccc([N+](=O)[O-])c1)Nc1ccccc1`, the inhibition on Beta-secretase 1 [1] was 42%. The same measure, in the same setting: in the case of `COc1ccc(S(=O)(=O)NCC(=O)Nc2ccc(Cl)cc2)cc1` it was 35.1%. For `Cc1ccc(S(=O)(=O)NCC(=O)Nc2cccc(Cl)c2)cc1`, the inhibition on Beta-secretase 1 [1] was found to be 31.8%. Still for that read-out and setting: in the case of `Cc1ccc(S(=O)(=O)NCC(=O)Nc2ccc(Cl)cc2)cc1` it was 25.3%. On the same count and under the same terms, in the case of `O=C(CNS(=O)(=O)c1ccc(Cl)cc1)Nc1ccc(Cl)cc1` it was 34.8%. In the case of `CC(=O)Nc1ccc(S(=O)(=O)NCC(=O)Nc2cccc(Cl)c2)cc1`, at Beta-secretase 1 [1], the inhibition came out at 52.9%. As for `Cc1ccc(NC(=O)CNS(=O)(=O)c2ccc(Cl)cc2)c(C)c1`, at Beta-secretase 1 [1], the inhibition amounted to 35.9%.
